Measurements collected from several papers.
Each line is one published result; the experiments were not run side by side.

SMILES | species | sample | route | dose | notes | AUC(0-t)
CS(=O)(=O)CCNCc1ccc(-c2ccc3ncnc(Nc4ccc(OCc5cccc(F)c5)c(Cl)c4)c3c2)o1 | nude mouse | plasma | oral | 200 mg/kg | single dose | 234000 ng·h/mL
CCOC(=O)c1sc(Nc2ncccn2)nc1-c1ccccn1 | male CD-1 mouse | plasma | oral | 10 mg/kg |  | 195 ng·h/mL
COc1nc(-c2cc(C)c(N[C@@H](C)c3ccc(F)cc3)nn2)ccc1-n1cnc(C)c1 | male CD-1 mouse | plasma | intravenous | 1 mg/kg | single dose | 4020 ng·h/mL
COc1ccc2nc(-c3ccccn3)c(N(C)c3ccc(F)cc3)n2c1 | male CD-1 mouse | plasma | oral | 50 mg/kg | fasted | 953 ng·h/mL
NS(=O)(=O)c1ccc(-c2cc(Nc3ccc(OC(F)(F)F)cc3)ncn2)cc1 | male BALB/c mouse | plasma | oral | 20 mg/kg |  | 9390 ng·h/mL
Cc1ccc2cncc(N3CCc4c(cc(Cn5ccnc5)cc4-c4cn(C)nc4C(F)(F)F)C3=O)c2c1 | male CD-1 mouse | plasma | oral | 50 mg/kg |  | 36300 ng·h/mL
CC[C@H](C)[C@@H]1NC(=O)[C@@](C)(NC(=O)[C@H](CCCNC(=N)N)NC(=O)[C@H](CC(C)C)NC(=O)[C@@H](NC(=O)[C@H](CCC(N)=O)NC(=O)[C@H](CC(C)C)NC(C)=O)[C@@H](C)O)CCCC=CCCC[C@@](C)(C(=O)N[C@@H](CC(C)C)C(=O)N[C@@H](Cc2ccc3ccccc3c2)C(N)=O)NC(=O)[C@H](CCCNC(=N)N)NC(=O)[C@H](CCC(N)=O)NC1=O | male BALB/c mouse | plasma | subcutaneous | 10 mg/kg |  | 140000 ng·h/mL
CN1CCN(C2CCN(c3nccc4[nH]c(-c5cc(F)cc(F)c5)nc34)CC2)CC1 | BALB/c mouse | blood | oral | 20 mg/kg |  | 11.8 µM·h
COc1ccc2nccc(N3CCc4c(cc(Cn5ccnc5)cc4-c4cn(C)nc4C(F)(F)F)C3=O)c2c1 | male CD-1 mouse | plasma | intravenous | 3 mg/kg |  | 1840 ng·h/mL
CNC(=O)c1cc(Oc2ccc(NC(=O)Nc3ccc(Cl)c(C(F)(F)F)c3)c(F)c2)cc[n+]1[O-] | mouse | plasma | oral | 10 mg/kg | single dose | 1930 ng·h/mL
COc1nc(-c2cc(C)c(N[C@@H](C)c3cc(F)cc(F)c3)nn2)ccc1-n1cnc(C)c1 | male CD-1 mouse | plasma | intravenous | 1 mg/kg | single dose | 1940 ng·h/mL
CN1CCN(C(=O)c2cc3c(Nc4ccc(OC(F)(F)F)cc4)ncnc3s2)CC1 | male BALB/c mouse | plasma | oral | 20 mg/kg |  | 2410 ng·h/mL
CN1C(=O)c2ccccc2[S@+]([O-])c2ccc(C(=O)NCCc3cccs3)cc21 | male C57BL/6 mouse | plasma | intraperitoneal | 30 mg/kg | single dose | 7800 ng·h/mL
CCc1cc(C(=O)NC)c2nccc(N3CCc4c(cc(Cn5ccnc5)cc4-c4cn(C)nc4C(F)(F)F)C3=O)c2c1 | male CD-1 mouse | plasma | intravenous | 3 mg/kg |  | 4180 ng·h/mL
CSc1cc(Oc2ccnc3[nH]c(=O)cnc23)ccc1NC(=O)Nc1cc(C(C)(C)C)nn1-c1ccccc1 | BALB/c mouse | plasma | oral | 10 mg/kg |  | 275 µM·h
Cc1nc2ccc(F)cc2n1-c1nc(N)c(F)c(Nc2ccc(C(F)(F)F)cc2)n1 | nude mouse | plasma | oral | 10 mg/kg |  | 19300 ng·h/mL

SMILES | species | sample | route | dose | notes | AUC(0-t)
CCc1cc(OC)c2nccc(N3CCc4c(cc(Cn5ccnc5)cc4-c4cn(C)nc4C(F)(F)F)C3=O)c2c1 | male CD-1 mouse | plasma | oral | 50 mg/kg |  | 106000 ng·h/mL
Cc1nc(-c2cnc(NC(C)C)n(C)c2=O)ccc1Oc1ccnc(-c2cnn(C)c2)c1 | female mouse | plasma | oral | 15 mg/kg | single dose | 113000 ng·h/mL
Fc1ccc(-c2nc3c(N4CCC(CN5CCOCC5)CC4)nccc3[nH]2)cc1F | BALB/c mouse | blood | oral | 20 mg/kg |  | 34.6 µM·h
CCOc1ccc(Cc2cc([C@@H]3O[C@H](CO)[C@@H](O)[C@H](O)[C@H]3O)ccc2Cl)cc1 | male C57BL/6 mouse | plasma | oral | 1 mg/kg |  | 457 ng·h/mL
C=CC(=O)N1CC2CC(n3nc(-c4ccc(C(=O)Nc5ccccn5)cc4)c4c(N)ncnc43)CC2C1 (stereo not shown) | SCID mouse | plasma | oral | 3 mg/kg |  | 588 ng·h/mL
CN1CCN(c2nccc3nc(-c4ccc(F)c(F)c4)[nH]c23)CC1 | mouse | blood | intravenous | 2 mg/kg |  | 3.58 µM·h
Cc1c2c(n(-c3ccc(F)cc3Cl)c1-c1ccc(OS(=O)(=O)CCC(F)(F)F)cc1)CCN(N1CCCCC1)C2=O | mouse | plasma | oral | 6 µmol/kg | single dose | 0.89 µM·h
COc1cc(OC)c2nccc(N3CCc4c(cc(Cn5ccnc5)cc4-c4cn(C)nc4C(F)(F)F)C3=O)c2c1 | male CD-1 mouse | plasma | oral | 50 mg/kg |  | 60600 ng·h/mL
C[C@H]1[C@@H](O)O[C@@H]2O[C@@]3(C)CC[C@H]4[C@H](C)CC[C@@H]1[C@@]24OO3 | female SCID mouse | plasma | oral | 60 mg/kg |  | 382 ng·h/mL
CN1CCC[C@H](CN2c3ccccc3Sc3ccccc32)C1.Cl | mouse | plasma | intraperitoneal | 32 mg/kg | single dose | 6920 ng·h/mL
CNC(=O)c1cc(OC)cc2c(N3CCc4c(cc(Cn5ccnc5)cc4-c4cn(C)nc4C(F)(F)F)C3=O)ccnc12 | male CD-1 mouse | plasma | oral | 50 mg/kg |  | 144000 ng·h/mL
CN1CCN(CC2CCN(c3cncc4[nH]c(-c5cc(F)cc(F)c5)nc34)CC2)CC1 | mouse | blood | intravenous | 2 mg/kg |  | 0.967 µM·h
COc1ccc(C(O)COc2ccc(-c3csc(-c4ccc(OCC(O)c5ccc(OC)c(OC)c5)cc4)n3)cc2)cc1OC (stereo not shown) | C57BL/6 mouse | plasma | intravenous | 3 mg/kg |  | 4700 ng·h/mL
CN1CCC(N2CCN(c3nccc4[nH]c(-c5ccc(F)c(F)c5)nc34)CC2)CC1 | mouse | blood | intravenous | 2 mg/kg |  | 6.77 µM·h
CC(C)(C)c1cc(NC(=O)Nc2ccc(Oc3ccnc4[nH]c(=O)cnc34)cc2F)n(-c2ccccc2)n1 | BALB/c mouse | plasma | oral | 10 mg/kg |  | 416 µM·h
